Published values gathered from unrelated publications.
≈ marks a conversion by molar mass, not a printed value.
Organism: Nakaseomyces glabratus
Read-out: microbial growth
Strain: ATCC90030

C[C@@H]1[C@H](O)[C@@H](C)/C=C/C=C/C=C/C=C/C=C/C=C/C=C/[C@H](O[C@@H]2O[C@H](C)[C@@H](O)[C@H](N)[C@@H]2O)C[C@@H]2O[C@](O)(C[C@@H](O)C[C@@H](O)[C@H](O)CC[C@@H](O)C[C@@H](O)CC(=O)O[C@H]1C)C[C@H](O)[C@H]2C(=O)O  IC50: 0.14 µg/mL (≈ 0.152 µM)
CCOC(=O)c1nc2ccccc2c(=O)n1Cc1cn(-c2cccc(C)c2)nn1  IC50 (broth dilution; 24 h): 395 µg/mL (≈ 1010 µM)
CCCCCOc1c(OC)cc(NC(C)CCCNC(=O)C(N)C(C)CC)c2nc(C(C)(C)C)ccc12 (stereo not shown)  IC50: 15.2 µg/mL (≈ 29.6 µM)
O=C(O)c1ccc(-n2cc(Cn3c(C(=O)O)nc4ccccc4c3=O)nn2)cc1  IC50 (broth dilution; 24 h): 522 µg/mL (≈ 1330 µM)
CCCCCCCCCCCCCC(O)CC(O)CO (stereo not shown)  IC50 (broth dilution): > 200 µg/mL
O=C(O)c1nc2ccccc2c(=O)n1Cc1cn(-c2ccccc2Cl)nn1  IC50 (broth dilution; 24 h): 266 µg/mL (≈ 698 µM)
CCCCCOc1c(OC)cc(NC(C)CCCNC(=O)C(N)Cc2cc3ccccc3[nH]2)c2nc(C(C)(C)C)ccc12 (stereo not shown)  IC50: 9.72 µg/mL (≈ 16.5 µM)
C#CCCCCCCCCCCCC(O)CC(O)CO (stereo not shown)  IC50 (broth dilution): > 200 µg/mL
COc1cc(NC(C)CCCN)c2nc(C(C)(C)C)ccc2c1Oc1ccc(Cl)c(Cl)c1 (stereo not shown)  IC50: 19.4 µg/mL (≈ 40.7 µM)
C[C@@H]1[C@H](O)[C@@H](C)/C=C/C=C/C=C/C=C/C=C/C=C/C=C/[C@H](O[C@@H]2O[C@H](C)[C@@H](O)[C@H](N)[C@@H]2O)C[C@@H]2O[C@](O)(C[C@@H](O)C[C@@H](O)[C@H](O)CC[C@@H](O)C[C@@H](O)CC(=O)O[C@H]1C)C[C@H](O)[C@H]2C(=O)O  IC50 (broth dilution): 0.39 µg/mL (≈ 0.422 µM)
